{
  "source": "ChEMBL document CHEMBL3853320",
  "about": "“Discovery of Imidazoquinolines as a Novel Class of Potent, Selective, and in Vivo Efficacious Cancer Osaka Thyroid (COT) Kinase Inhibitors” (J Med Chem, 2016)",
  "key": {"[1]": {"target": "T1, Mitogen-activated protein kinase kinase kinase 8 (Homo sapiens, UniProt P41279)", "T1 sequence (P41279 whole entry, the tested form may be a part)": "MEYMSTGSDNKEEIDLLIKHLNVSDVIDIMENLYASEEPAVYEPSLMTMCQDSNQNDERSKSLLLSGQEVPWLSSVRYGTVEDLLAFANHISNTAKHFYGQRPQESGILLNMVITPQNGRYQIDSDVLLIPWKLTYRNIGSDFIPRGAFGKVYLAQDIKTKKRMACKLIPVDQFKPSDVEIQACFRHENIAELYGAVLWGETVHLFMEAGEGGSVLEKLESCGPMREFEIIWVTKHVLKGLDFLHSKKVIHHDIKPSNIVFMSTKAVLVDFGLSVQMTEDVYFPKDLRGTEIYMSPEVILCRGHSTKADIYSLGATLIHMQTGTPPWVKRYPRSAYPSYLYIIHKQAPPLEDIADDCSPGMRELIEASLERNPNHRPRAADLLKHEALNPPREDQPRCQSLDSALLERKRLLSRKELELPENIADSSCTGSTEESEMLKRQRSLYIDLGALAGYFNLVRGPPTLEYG", "assay": "Inhibition of human COT (66 to 395 residues) expressed in Sf21 cells using 5-Fluo-Ahx-AGAGSGQLIDSNleANSFVGTR-NH2 as substrate after 60 mins by caliper microfluidic mobility shift assay"}, "[2]": {"system": "Canis familiaris", "assay": "Antiinflammatory activity in MSU-induced beagle dog acute synovitis model assessed as prevention of inflammation-driven lameness at 0.2 mg/kg, po administered once a week 3 hrs post MSU injection measured after 6 hrs post last dose", "format": "functional, organism-based", "details": "Canis lupus familiaris", "procedure,_shortened": "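Lameness was induced in dogs by uric acid injection into the joint. Treatment was vehicle, test article at 5 or 15 mg/kg, or meloxicam 0.2 mg/kg. Vertical peak force of the affected limb was measured on a force plate while trotting. The read-out was the time after treatment for that force to recover to 60% of the value measured before lameness.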"}, "[3]": {"assay": "Octanol-water partition coefficient, log P of the compound by shake-flask method", "format": "physicochemical"}, "[4]": {"assay": "Protein binding in human plasma at 5 uM after 4 hrs by rapid equilibrium dialysis method", "format": "ADME, cell-free", "details": "read-out: PPB (converted)"}, "[5]": {"assay": "Clearance in wild type Sprague-Dawley rat plasma at 1 mg/kg, iv", "format": "ADME, organism-based", "procedure,_shortened": "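Male wild-type Sprague–Dawley rats were given 1 mg/kg intravenously. Clearance was derived from plasma.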"}, "[6]": {"assay": "Drug excretion in bile-duct cannulated Sprague-Dawley rat urine at 3 mg/kg, iv", "format": "ADME, organism-based", "details": "read-out: Drug excretion"}, "[7]": {"assay": "Equilibrium solubility of the compound at pH 6.8 after 16 hrs by mass spectrometric analysis", "format": "physicochemical", "details": "buffer"}, "[8]": {"target": "T1, Mitogen-activated protein kinase kinase kinase 8", "assay": "Inhibition of COT in LPS-stimulated human PBMC assessed as reduction in TNFalpha release incubated for 1 hr followed by stimulation with LPS for 4 hrs by HTRF assay", "procedure,_shortened": "(§1)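 Primary human PBMCs were stimulated with LPS. Read-outs were pERK, TNFα release, or p65 phosphorylation, each reported as IC50.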"}, "[9]": {"target": "T1, Mitogen-activated protein kinase kinase kinase 8", "assay": "Inhibition of COT in LPS-stimulated human whole blood assessed as reduction in TNFalpha release incubated for 30 mins followed by stimulation with LPS for 3 hrs by HTRF assay", "format": "tissue-based", "procedure,_shortened": "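Human whole blood was stimulated with LPS, and TNFα release was measured as IC50.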"}, "[10]": {"assay": "Metabolic stability in Sprague-Dawley rat liver microsomes assessed as parent compound remaining at 5 uM after 1 hr in presence of NADPH by HPLC/MS analysis", "format": "ADME", "details": "read-out: Stability"}, "[11]": {"assay": "Equilibrium solubility of the compound at pH 4 after 16 hrs by mass spectrometric analysis", "format": "physicochemical", "details": "buffer"}, "[12]": {"assay": "Metabolic stability in bile-duct cannulated Sprague-Dawley rat assessed as parent compound remaining in blood at 3 mg/kg, iv measured 4 hrs post dose", "format": "ADME, organism-based", "details": "read-out: Stability", "procedure,_shortened": "(§2)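 Bile-duct cannulated rats dosed in vivo. Parent and metabolites in each matrix were expressed as relative peak areas of the drug-related components detected, at the stated sampling time or collection period post dose.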"}, "[13]": {"assay": "Metabolic stability in bile-duct cannulated Sprague-Dawley rat assessed as parent compound remaining in urine at 3 mg/kg, iv measured over 8 hrs post dose", "format": "ADME, organism-based", "details": "read-out: Stability", "procedure,_shortened": "as §2"}, "[14]": {"assay": "Drug excretion in bile-duct cannulated Sprague-Dawley rat bile at 3 mg/kg, iv", "format": "ADME, organism-based", "details": "read-out: Drug excretion"}, "[15]": {"assay": "Metabolic stability in bile-duct cannulated Sprague-Dawley rat assessed as parent compound remaining in blood at 3 mg/kg, iv measured 1 hr post dose", "format": "ADME, organism-based", "details": "read-out: Stability"}, "[16]": {"assay": "Metabolic stability in bile-duct cannulated Sprague-Dawley rat assessed as parent compound remaining in bile at 3 mg/kg, iv measured over 8 hrs post dose", "format": "ADME, organism-based", "details": "read-out: Stability"}, "[17]": {"target": "T1, Mitogen-activated protein kinase kinase kinase 8", "assay": "Inhibition of COT in LPS-stimulated human PBMC assessed as reduction in ERK1/2 phosphorylation incubated for 60 mins followed by LPS stimulation for 12 mins by flow cytometric analysis", "procedure,_shortened": "as §1"}, "[18]": {"assay": "Half life in wild type Sprague-Dawley rat liver microsomes at 5 uM preincubated for 3 mins followed by NADPH addition measured after 1 hr by HPLC/MS analysis", "format": "ADME"}},
  "note": "Calls of active or inactive are those of the source. No cut-off for these calls is given here.",
  "data": [
    {"smiles": "c1nc2ccc(-n3cnc4cnc5cnc(N6CCCCC6)cc5c43)cc2[nH]1", "values": [
      {"measurement": "IC50", "setting": "[1]", "result": 3.5, "unit": "µM"}
    ]},
    {"smiles": "Cc1ccc(-c2cc3c(cn2)ncc2ncn(-c4ccc5nc[nH]c5c4)c23)cc1", "values": [
      {"measurement": "IC50", "setting": "[1]", "result": 1.3, "unit": "µM"}
    ]},
    {"smiles": "Cc1cnc(NC(=O)C2=C(O)c3ccccc3S(=O)(=O)N2C)s1", "values": [
      {"measurement": "Activity", "setting": "[2]", "result": "Active"}
    ]},
    {"smiles": "N#CCc1ccc(-n2cnc3cnc4cnc(-c5ccsc5)cc4c32)cc1", "values": [
      {"measurement": "logP", "setting": "[3]", "result": 3.9},
      {"measurement": "IC50", "setting": "[1]", "result": 0.05, "unit": "µM"}
    ]},
    {"smiles": "CC(CN1CCOCC1)Nc1nc2ccc(-n3cnc4cnc5cnc(-c6cccs6)cc5c43)cc2s1", "note": "(stereo not drawn)", "values": [
      {"measurement": "logP", "setting": "[3]", "result": 5.1},
      {"measurement": "fraction unbound at 4 h, 5 µM", "setting": "[4]", "result": "< 0.01"},
      {"measurement": "clearance", "setting": "[5]", "result": 40, "unit": "mL/min/kg"},
      {"measurement": "dose excreted", "setting": "[6]", "result": 0.63, "unit": "%"},
      {"measurement": "solubility thermodynamic at 16 h", "setting": "[7]", "result": 13, "unit": "µM"},
      {"measurement": "IC50", "setting": "[8]", "result": 0.29, "unit": "µM"},
      {"measurement": "IC50", "setting": "[9]", "result": "> 10", "unit": "µM"},
      {"measurement": "remaining at 1 h, 5 µM", "setting": "[10]", "result": 66, "unit": "%"},
      {"measurement": "solubility thermodynamic at 16 h", "setting": "[11]", "result": 261, "unit": "µM"},
      {"measurement": "remaining at 4 h", "setting": "[12]", "result": 68, "unit": "%"},
      {"measurement": "dose excreted at 8 h", "setting": "[13]", "result": 1, "unit": "%"},
      {"measurement": "IC50", "setting": "[1]", "result": 0.022, "unit": "µM"},
      {"measurement": "dose excreted", "setting": "[14]", "result": 0.63, "unit": "%"},
      {"measurement": "remaining at 1 h", "setting": "[15]", "result": 86, "unit": "%"},
      {"measurement": "dose excreted at 8 h", "setting": "[16]", "result": 4, "unit": "%"},
      {"measurement": "IC50", "setting": "[17]", "result": 0.28, "unit": "µM"},
      {"measurement": "half-life at 5 µM", "setting": "[18]", "result": "< 3", "unit": "min"}
    ]},
    {"smiles": "c1cc(-c2cc3c(cn2)ncc2ncn(-c4ccc5nc[nH]c5c4)c23)ccn1", "values": [
      {"measurement": "IC50", "setting": "[1]", "result": 0.1, "unit": "µM"}
    ]},
    {"smiles": "N#CCc1ccc(-n2cnc3cnc4ccc(-c5ccsc5)cc4c32)cc1", "values": [
      {"measurement": "logP", "setting": "[3]", "result": 4.9},
      {"measurement": "IC50", "setting": "[1]", "result": 2.6, "unit": "µM"}
    ]},
    {"smiles": "C1=C(c2cc3c(cn2)ncc2ncn(-c4ccc5nc[nH]c5c4)c23)CCCC1", "values": [
      {"measurement": "IC50", "setting": "[1]", "result": 1.3, "unit": "µM"}
    ]},
    {"smiles": "c1nc2ccc(-n3cnc4cnc5cnc(-c6cn[nH]c6)cc5c43)cc2[nH]1", "values": [
      {"measurement": "IC50", "setting": "[1]", "result": 0.15, "unit": "µM"}
    ]},
    {"smiles": "Clc1cc2c(cn1)ncc1ncn(-c3ccc4nc[nH]c4c3)c12", "values": [
      {"measurement": "IC50", "setting": "[1]", "result": "> 10", "unit": "µM"}
    ]},
    {"smiles": "c1nc2ccc(-n3cnc4cnc5cnc(-c6ccsc6)cc5c43)cc2[nH]1", "values": [
      {"measurement": "logP", "setting": "[3]", "result": 4},
      {"measurement": "IC50", "setting": "[1]", "result": 0.04, "unit": "µM"}
    ]},
    {"smiles": "CC(CN1CCOCC1)Nc1nc2ccc(-n3cnc4cnc5cnc(-c6ccccc6)cc5c43)cc2s1", "note": "(stereo not drawn)", "values": [
      {"measurement": "logP", "setting": "[3]", "result": 4.4},
      {"measurement": "fraction unbound at 4 h, 5 µM", "setting": "[4]", "result": "< 0.01"},
      {"measurement": "solubility thermodynamic at 16 h", "setting": "[7]", "result": 9, "unit": "µM"},
      {"measurement": "IC50", "setting": "[8]", "result": 0.13, "unit": "µM"},
      {"measurement": "IC50", "setting": "[9]", "result": 1.01, "unit": "µM"},
      {"measurement": "solubility thermodynamic at 16 h", "setting": "[11]", "result": "> 1000", "unit": "µM"},
      {"measurement": "IC50", "setting": "[1]", "result": 0.009, "unit": "µM"},
      {"measurement": "IC50", "setting": "[17]", "result": 0.12, "unit": "µM"}
    ]}
  ]
}
